Results taken from ChEMBL document CHEMBL4033608, “Benzophenone and Fimetarone Derivatives from the Coprophilous Fungus Delitschia confertaspora” (J Nat Prod, 2017).
The source made the active and inactive calls. The calls are words filed in the database; no cut-off is given here.

Test system: Escherichia coli
Test: Antimicrobial activity against Escherichia coli at 100 ug/disc by standard disc dassay
Type: functional

**Q.** `COC(=O)c1cc(OC)cc(O)c1C(=O)c1cc(C(C)=O)c2oc3cc(OC)cc(C(=O)OC)c3c(=O)c2c1` was tested. Which Activity did it give?
**A.** The Activity was “inactive”.

**Q.** For `COC(=O)c1cc(OC)cc(O)c1C1=C2CC3(COc4cc(OC)cc(C(=O)OC)c4C3=O)C(=O)C(C(C)=O)=C2C=C(C)O1` (centres undefined), which Activity is on record?
**A.** Its Activity is “inactive”.

**Q.** How did the Activity turn out when `COC(=O)c1cc(OC)cc(O)c1C(=O)c1cc(C(C)=O)c(O)c(C(=O)c2c(O)cc(OC)cc2C(=O)OC)c1` was run?
**A.** The Activity was “inactive”.

Test system: Staphylococcus aureus
Test: Antimicrobial activity against Staphylococcus aureus at 100 ug/disc by standard disc dassay
Type: functional

**Q.** Which Activity does the source give for `COC(=O)c1cc(OC)cc(O)c1C(=O)c1cc(C(C)=O)c2oc3cc(OC)cc(C(=O)OC)c3c(=O)c2c1` here?
**A.** The Activity was “inactive”.

**Q.** How did the Activity turn out when `COC(=O)c1cc(OC)cc(O)c1C1=C2CC3(COc4cc(OC)cc(C(=O)OC)c4C3=O)C(=O)C(C(C)=O)=C2C=C(C)O1` (centres undefined) was run?
**A.** The Activity was “inactive”.

**Q.** Which Activity does the source give for `COC(=O)c1cc(OC)cc(O)c1C(=O)c1cc(C(C)=O)c(O)c(C(=O)c2c(O)cc(OC)cc2C(=O)OC)c1` here?
**A.** Its Activity is “inactive”.

Test system: GLI56
Test: Cytotoxicity against human GLI56 cells assessed as reduction in cell viability up to 10 uM by Cell-Titer Glo assay
Type: functional, cell-based
Method in brief: (§1)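 Viability read by CellTiter-Glo: reagent added 1:1 to the well medium, plates kept in foil and shaken 2 min at room temperature, paused 2 min, then shaken 2 min more, and luminescence measured. Compounds were tested at concentrations up to 10 μM. Sphaeropsidin A served as positive control and a DMSO blank as negative control.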

**Q.** Which Activity does the source give for `COC(=O)c1cc(OC)cc(O)c1C(=O)c1cc(C(C)=O)c2oc3cc(OC)cc(C(=O)OC)c3c(=O)c2c1` here?
**A.** Its Activity is “inactive”.

**Q.** With `COC(=O)c1cc(OC)cc(O)c1C1=C2CC3(COc4cc(OC)cc(C(=O)OC)c4C3=O)C(=O)C(C(C)=O)=C2C=C(C)O1` (centres undefined) as the molecule, how does the Activity read?
**A.** The Activity was “inactive”.

**Q.** `COC(=O)c1cc(OC)cc(O)c1C(=O)c1cc(C(C)=O)c(O)c(C(=O)c2c(O)cc(OC)cc2C(=O)OC)c1` was tested. Which Activity did it give?
**A.** The Activity was “inactive”.

Test system: Candida albicans
Test: Antimicrobial activity against Candida albicans at 100 ug/disc by standard disc dassay
Type: functional

**Q.** With `COC(=O)c1cc(OC)cc(O)c1C(=O)c1cc(C(C)=O)c2oc3cc(OC)cc(C(=O)OC)c3c(=O)c2c1` as the molecule, how does the Activity read?
**A.** Its Activity is “inactive”.

**Q.** Which Activity does the source give for `COC(=O)c1cc(OC)cc(O)c1C1=C2CC3(COc4cc(OC)cc(C(=O)OC)c4C3=O)C(=O)C(C(C)=O)=C2C=C(C)O1` (centres undefined) here?
**A.** Its Activity is “inactive”.

**Q.** `COC(=O)c1cc(OC)cc(O)c1C(=O)c1cc(C(C)=O)c(O)c(C(=O)c2c(O)cc(OC)cc2C(=O)OC)c1` was tested. Which Activity did it give?
**A.** Its Activity is “inactive”.

Test system: Cryptococcus neoformans
Test: Antimicrobial activity against Cryptococcus neoformans at 100 ug/disc by standard disc dassay
Type: functional

**Q.** For `COC(=O)c1cc(OC)cc(O)c1C(=O)c1cc(C(C)=O)c2oc3cc(OC)cc(C(=O)OC)c3c(=O)c2c1`, which Activity is on record?
**A.** The Activity was “inactive”.

**Q.** With `COC(=O)c1cc(OC)cc(O)c1C1=C2CC3(COc4cc(OC)cc(C(=O)OC)c4C3=O)C(=O)C(C(C)=O)=C2C=C(C)O1` (centres undefined) as the molecule, how does the Activity read?
**A.** The Activity was “inactive”.

**Q.** How did the Activity turn out when `COC(=O)c1cc(OC)cc(O)c1C(=O)c1cc(C(C)=O)c(O)c(C(=O)c2c(O)cc(OC)cc2C(=O)OC)c1` was run?
**A.** The Activity was “inactive”.

Test system: D453 (Homo sapiens)
Test: Cytotoxicity against human D453 cells assessed as reduction in cell viability up to 10 uM by Cell-Titer Glo assay

**Q.** For `COC(=O)c1cc(OC)cc(O)c1C(=O)c1cc(C(C)=O)c2oc3cc(OC)cc(C(=O)OC)c3c(=O)c2c1`, which Activity is on record?
**A.** The Activity was “inactive”.

**Q.** `COC(=O)c1cc(OC)cc(O)c1C1=C2CC3(COc4cc(OC)cc(C(=O)OC)c4C3=O)C(=O)C(C(C)=O)=C2C=C(C)O1` (centres undefined) was tested. Which Activity did it give?
**A.** Its Activity is “inactive”.

**Q.** Which Activity does the source give for `COC(=O)c1cc(OC)cc(O)c1C(=O)c1cc(C(C)=O)c(O)c(C(=O)c2c(O)cc(OC)cc2C(=O)OC)c1` here?
**A.** The Activity was “inactive”.

Test system: Bacillus subtilis
Test: Antimicrobial activity against Bacillus subtilis at 100 ug/disc by standard disc dassay
Type: functional

**Q.** For `COC(=O)c1cc(OC)cc(O)c1C(=O)c1cc(C(C)=O)c2oc3cc(OC)cc(C(=O)OC)c3c(=O)c2c1`, which Activity is on record?
**A.** Its Activity is “inactive”.

**Q.** `COC(=O)c1cc(OC)cc(O)c1C1=C2CC3(COc4cc(OC)cc(C(=O)OC)c4C3=O)C(=O)C(C(C)=O)=C2C=C(C)O1` (centres undefined) was tested. Which Activity did it give?
**A.** The Activity was “inactive”.

**Q.** `COC(=O)c1cc(OC)cc(O)c1C(=O)c1cc(C(C)=O)c(O)c(C(=O)c2c(O)cc(OC)cc2C(=O)OC)c1` was tested. Which Activity did it give?
**A.** The Activity was “inactive”.

Test system: MDA-MB-231
Test: Cytotoxicity against human MDA-MB-231 cells assessed as reduction in cell viability up to 10 uM by Cell-Titer Glo assay
Type: functional, cell-based
Method in brief: as §1

**Q.** With `COC(=O)c1cc(OC)cc(O)c1C(=O)c1cc(C(C)=O)c2oc3cc(OC)cc(C(=O)OC)c3c(=O)c2c1` as the molecule, how does the Activity read?
**A.** The Activity was “inactive”.

**Q.** `COC(=O)c1cc(OC)cc(O)c1C1=C2CC3(COc4cc(OC)cc(C(=O)OC)c4C3=O)C(=O)C(C(C)=O)=C2C=C(C)O1` (centres undefined) was tested. Which Activity did it give?
**A.** Its Activity is “inactive”.

**Q.** For `COC(=O)c1cc(OC)cc(O)c1C(=O)c1cc(C(C)=O)c(O)c(C(=O)c2c(O)cc(OC)cc2C(=O)OC)c1`, which Activity is on record?
**A.** Its Activity is “inactive”.
